The values that follow come from ChEMBL document CHEMBL1158537, “Antibacterial activities of aminoglycoside antibiotics-derived cationic amphiphiles. Polyol-modified neomycin B-, kanamycin A-, amikacin-, and neamine-based amphiphiles with potent broad spectrum antibacterial activity” (2010).

The subject of assay [1] is Escherichia coli. Put plainly: Antibacterial activity against Escherichia coli CAN-ICU 63074 after 24 hrs by macrobroth dilution method. The format is functional. In outline:
(§1)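 Broth macrodilution was run following CLSI methodology against ATCC reference strains and clinical isolates from the Canadian Intensive Care Unit (CAN-ICU) study, with Gram-positive and Gram-negative organisms tested. The value is the minimum inhibitory concentration, reported in μg/mL.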
(In general: Broth dilution looks for growth in wells or tubes with falling amounts of substance.)

Assay [2] deals with Escherichia coli. Nature of the assay: Antibacterial activity against gentamicin-resistant Escherichia coli ATCC 6174 after 24 hrs by macrobroth dilution method. The format is functional. In outline:
(§2)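 Reference strains from the American Type Culture Collection were tested by broth macrodilution following CLSI methodology. The read-out was the minimum inhibitory concentration, reported in μg/mL. The same method was used for the Gram-positive and Gram-negative organisms.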

Another assay has as its system Acinetobacter baumannii. Nature of the assay: Antibacterial activity against Acinetobacter baumannii CAN-ICU 63169 after 24 hrs by macrobroth dilution method. The format is functional. The procedure, abridged:
as §1

Assay [3] has as its system Staphylococcus aureus. Nature of the assay: Antibacterial activity against Staphylococcus aureus ATCC 29213 after 24 hrs by macrobroth dilution method. The format is functional. The procedure, abridged: as §2
Assay [4] deals with Pseudomonas aeruginosa. Put plainly: Antibacterial activity against Pseudomonas aeruginosa CAN-ICU 62308 after 24 hrs by macrobroth dilution method. The format is functional. The procedure, abridged: as §1
The test system of assay [5] is Pseudomonas aeruginosa. Nature of the assay: Antibacterial activity against Pseudomonas aeruginosa ATCC 27853 after 24 hrs by macrobroth dilution method. The format is functional. The procedure, abridged: as §1
Assay [6] concerns Staphylococcus aureus. Put plainly: Antibacterial activity against methicillin-resistant Staphylococcus aureus ATCC 33592 after 24 hrs by macrobroth dilution method. The format is functional. In outline:
as §2

Assay [7] deals with Staphylococcus epidermidis. Nature of the assay: Antibacterial activity against methicillin-resistant Staphylococcus epidermidis ATCC 14990 after 24 hrs by macrobroth dilution method. The format is functional.
A further assay has as its system Streptococcus pneumoniae. Nature of the assay: Antibacterial activity against Streptococcus pneumoniae ATCC 49619 after 24 hrs by macrobroth dilution method. The format is functional. The procedure, abridged:
as §1

In assay [8] the test system is Stenotrophomonas maltophilia. Nature of the assay: Antibacterial activity against Stenotrophomonas maltophilia CAN-ICU 62585 after 24 hrs by macrobroth dilution method. The format is functional. In outline: as §1
The test system of assay [9] is Escherichia coli. Nature of the assay: Antibacterial activity against Escherichia coli ATCC 25922 after 24 hrs by macrobroth dilution method. The format is functional. The procedure, abridged: as §2
Another assay concerns Klebsiella pneumoniae. Put plainly: Antibacterial activity against Klebsiella pneumoniae ATCC 13883 after 24 hrs by macrobroth dilution method. The note with it: ATCC 13883, 24 h.
Assay [10] relates to Staphylococcus epidermidis. Nature of the assay: Antibacterial activity against Staphylococcus epidermidis […] after 24 hrs by macrobroth dilution method. The format is functional. In outline: as §1

On to `NC[C@@H]1O[C@H](O[C@H]2[C@@H](OCc3ccc(Cl)cc3)[C@H](O[C@@H]3[C@@H](OCc4ccc(Cl)cc4)[C@H](N)C[C@H](N)[C@H]3O[C@H]3O[C@H](CN)[C@@H](OCc4ccc(Cl)cc4)[C@H](OCc4ccc(Cl)cc4)[C@H]3N)O[C@@H]2COCc2ccc(Cl)cc2)[C@H](N)[C@@H](OCc2ccc(Cl)cc2)[C@@H]1OCc1ccc(Cl)cc1.O=C(O)C(F)(F)F`, for which the MIC with Escherichia coli [1] (CAN-ICU 63074, 24 h) was 64 µg/mL; in the assay with Escherichia coli [2] (ATCC 6174, 24 h), greater than 128 µg/mL; in the assay with Acinetobacter baumannii (CAN-ICU 63169, 24 h), greater than 128 µg/mL; against Staphylococcus aureus [3] (ATCC 29213, 24 h) it was 64 µg/mL; with Pseudomonas aeruginosa [4] (CAN-ICU 62308, 24 h) it was greater than 128 µg/mL; against Pseudomonas aeruginosa [5] (ATCC 27853, 24 h), greater than 128 µg/mL. Further, the MIC in the assay with Staphylococcus aureus [6] (ATCC 33592, 24 h) was 64 µg/mL; in [7] (ATCC 14990, 24 h) it was 64 µg/mL; against Streptococcus pneumoniae (ATCC 49619, 24 h) it was 128 µg/mL; in assay [8] (CAN-ICU 62585, 24 h), greater than 128 µg/mL; in the assay on Escherichia coli [9] (ATCC 25922, 24 h), 128 µg/mL; against Klebsiella pneumoniae, 128 µg/mL. The molecule also had an MIC in [10] of 32 µg/mL.
Take `NC[C@@H]1O[C@H](O[C@H]2[C@@H](OCc3ccccc3)[C@H](O[C@@H]3[C@@H](OCc4ccccc4)[C@H](N)C[C@H](N)[C@H]3O[C@H]3O[C@H](CN)[C@@H](OCc4ccccc4)[C@H](OCc4ccccc4)[C@H]3N)O[C@@H]2COCc2ccccc2)[C@H](N)[C@@H](OCc2ccccc2)[C@@H]1OCc1ccccc1.O=C(O)C(F)(F)F`: the minimum inhibitory concentration (MIC) is 4 µg/mL with Escherichia coli [1] (CAN-ICU 63074, 24 h); 16 µg/mL in the assay on Escherichia coli [2] (ATCC 6174, 24 h); 16 µg/mL in the assay with Acinetobacter baumannii (CAN-ICU 63169, 24 h); 4 µg/mL in the assay on Staphylococcus aureus [3] (ATCC 29213, 24 h); 64 µg/mL against Pseudomonas aeruginosa [4] (CAN-ICU 62308, 24 h); 32 µg/mL with Pseudomonas aeruginosa [5] (ATCC 27853, 24 h). Besides, the MIC in the assay with Staphylococcus aureus [6] (ATCC 33592, 24 h) came out at 4 µg/mL; in assay [7] (ATCC 14990, 24 h), 2 µg/mL; against Streptococcus pneumoniae (ATCC 49619, 24 h), 16 µg/mL; in assay [8] (CAN-ICU 62585, 24 h), 8 µg/mL; against Escherichia coli [9] (ATCC 25922, 24 h), 8 µg/mL; in the assay on Klebsiella pneumoniae, 8 µg/mL. This molecule registered a minimal inhibitory concentration (MIC) in assay [10] of 2 µg/mL.
On to `NC[C@H]1O[C@H](O[C@H]2[C@H](OC(=O)Nc3ccccc3)[C@@H](O[C@H]3O[C@H](COC(=O)Nc4ccccc4)[C@@H](OC(=O)Nc4ccccc4)[C@H](N)[C@H]3OC(=O)Nc3ccccc3)[C@H](N)C[C@@H]2N)[C@H](OC(=O)Nc2ccccc2)[C@@H](OC(=O)Nc2ccccc2)[C@@H]1OC(=O)Nc1ccccc1.O=C(O)C(F)(F)F`, for which the minimal inhibitory concentration (MIC) against Escherichia coli [1] (CAN-ICU 63074, 24 h) is greater than 256 µg/mL; against Escherichia coli [2] (ATCC 6174, 24 h) it was greater than 256 µg/mL; in the assay on Acinetobacter baumannii (CAN-ICU 63169, 24 h), greater than 256 µg/mL; with Staphylococcus aureus [3] (ATCC 29213, 24 h), 32 µg/mL; with Pseudomonas aeruginosa [4] (CAN-ICU 62308, 24 h), greater than 256 µg/mL; against Pseudomonas aeruginosa [5] (ATCC 27853, 24 h) it was greater than 256 µg/mL. The MIC with Staphylococcus aureus [6] (ATCC 33592, 24 h) was 32 µg/mL; in assay [7] (ATCC 14990, 24 h), 8 µg/mL; against Streptococcus pneumoniae (ATCC 49619, 24 h), 64 µg/mL; in assay [8] (CAN-ICU 62585, 24 h), greater than 256 µg/mL; against Escherichia coli [9] (ATCC 25922, 24 h), greater than 256 µg/mL; with Klebsiella pneumoniae it was greater than 256 µg/mL. In [10], the MIC is 4 µg/mL.
Turning to `NC[C@H]1O[C@H](O[C@H]2[C@H](OC(=O)Nc3ccccc3)[C@@H](OC(=O)Nc3ccccc3)[C@H](N)C[C@@H]2N)[C@H](N)[C@@H](OC(=O)Nc2ccccc2)[C@@H]1OC(=O)Nc1ccccc1.O=C(O)C(F)(F)F`, the MIC worked out at 32 µg/mL against Escherichia coli [1] (CAN-ICU 63074, 24 h); 32 µg/mL in the assay on Escherichia coli [2] (ATCC 6174, 24 h); 256 µg/mL against Acinetobacter baumannii (CAN-ICU 63169, 24 h); 16 µg/mL with Staphylococcus aureus [3] (ATCC 29213, 24 h); 128 µg/mL against Pseudomonas aeruginosa [4] (CAN-ICU 62308, 24 h); 128 µg/mL against Pseudomonas aeruginosa [5] (ATCC 27853, 24 h). Moreover, the MIC was 16 µg/mL in the assay on Staphylococcus aureus [6] (ATCC 33592, 24 h); 8 µg/mL in assay [7] (ATCC 14990, 24 h); greater than 256 µg/mL against Streptococcus pneumoniae (ATCC 49619, 24 h); 64 µg/mL in [8] (CAN-ICU 62585, 24 h); 32 µg/mL against Escherichia coli [9] (ATCC 25922, 24 h); 64 µg/mL with Klebsiella pneumoniae. Moreover, it took 8 µg/mL to inhibit growth in [10] (MIC).
Take `COC[C@H]1O[C@@H](O[C@@H]2[C@@H](OC)[C@H](N)C[C@H](N)[C@H]2O[C@H]2O[C@H](CN)[C@@H](OC)[C@H](OC)[C@H]2N)[C@H](OC)[C@@H]1O[C@H]1O[C@@H](CN)[C@@H](OC)[C@H](OC)[C@H]1N.O=C(O)C(F)(F)F`: the MIC in the assay on Escherichia coli [1] (CAN-ICU 63074, 24 h) was greater than 256 µg/mL; in the assay with Escherichia coli [2] (ATCC 6174, 24 h), greater than 256 µg/mL; in the assay on Acinetobacter baumannii (CAN-ICU 63169, 24 h), greater than 256 µg/mL; in the assay with Staphylococcus aureus [3] (ATCC 29213, 24 h), greater than 256 µg/mL; in the assay on Pseudomonas aeruginosa [4] (CAN-ICU 62308, 24 h) it was greater than 256 µg/mL; in the assay on Pseudomonas aeruginosa [5] (ATCC 27853, 24 h) it was greater than 256 µg/mL. Also, the MIC in the assay on Staphylococcus aureus [6] (ATCC 33592, 24 h) was greater than 256 µg/mL; in assay [7] (ATCC 14990, 24 h) it was greater than 256 µg/mL; against Streptococcus pneumoniae (ATCC 49619, 24 h) it was greater than 256 µg/mL; in assay [8] (CAN-ICU 62585, 24 h), greater than 256 µg/mL; in the assay with Escherichia coli [9] (ATCC 25922, 24 h), greater than 256 µg/mL; against Klebsiella pneumoniae it was greater than 256 µg/mL. The same molecule yielded an MIC in assay [10] of 256 µg/mL.
For GENTAMICIN, the MIC turned out to be 8 µg/mL in the assay on Escherichia coli [1]; 128 µg/mL in the assay with Escherichia coli [2]; 128 µg/mL against Acinetobacter baumannii; 1 µg/mL in the assay with Staphylococcus aureus [3]; 128 µg/mL with Pseudomonas aeruginosa [4]; 8 µg/mL in the assay on Pseudomonas aeruginosa [5]. Moreover, the MIC against Staphylococcus aureus [6] is 2 µg/mL; in assay [7] it was 32 µg/mL; in the assay with Streptococcus pneumoniae it was 4 µg/mL; in assay [8], greater than 512 µg/mL; against Escherichia coli [9], 1 µg/mL; in [10], 0.25 µg/mL.

In general, MIC refers to the lowest concentration found to suppress growth. The low end stands for inhibition by little substance, the high end for a need for much substance.
